Measurements reported in PMC4899155 (Molecular pharmaceutics, 2016).

Legend:
[1] = tested on: Balb/c mice; assay: Rotarod assay; assay type: in vivo, mouse; conditions: 10 minutes after injection, 15 rpm
[2] = Metabolic stability in human liver microsomes; assay type: in vitro ADME
[3] = Metabolic stability in mouse liver microsomes; assay type: in vitro ADME
[4] = Metabolic stability in human S9 fraction; assay type: in vitro ADME; conditions: 1 hour incubation
[5] = Metabolic stability in mouse S9 fraction; assay type: in vitro ADME; conditions: 1 hour incubation
[6] = Stability in mouse plasma; assay type: in vitro ADME
[7] = Single dose pharmacokinetic study in mice; assay type: in vivo; conditions: 5 mg/kg i.p.
Outline: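 Mice received a single 5 mg/kg i.p. dose of test compound in 10% DMSO, 40% propylene glycol and 50% PBS. Compound levels were followed over time in brain, lung and blood, with N = 3.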

[8] = Blood concentration under repeated dosing / osmotic minipump in Ova S/C mice; assay type: in vivo, Balb/c mice
Outline: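 Ova-sensitized/challenged Balb/c mice received test compound by surgically implanted osmotic minipump at 20 mg/kg/day for 7 days, or by two i.p. injections daily over the 5-day challenge period. Blood concentration was taken on the day of airway hyper-responsiveness measurement (day 28).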

[9] = tested on: Ova S/C Balb/c mice; assay: Airway hyper-responsiveness to methacholine; assay type: in vivo, mouse
Outline: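 Male Balb/c mice were sensitized i.p. with 2 mg/kg/d ovalbumin in 2 mg alum on days 0, 7 and 14, then challenged intranasally with 1 mg/kg/d ovalbumin on days 23–27. Dosing was by i.p. injection 40 min before testing, or twice daily during challenge. The dexamethasone control was 4 mg/kg i.p. daily for 8 days. sRaw was measured versus aerosolized methacholine (mg/ml) in conscious mice (4-7/group, mean ± SEM).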

[10] = tested on: Ova S/C Balb/c mice; assay: Mucin volume density; assay type: in vivo, mouse
Outline: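 Ova-sensitized/challenged Balb/c mice were dosed as single 20 mg/kg i.p. 40 min before analysis, twice-daily 20 mg/kg i.p. for 5 days, osmotic pump 20 mg/kg/day for 7 days, or dexamethasone 4 mg/kg daily for 8 days. Formalin-perfused lungs were cut into 5 μm paraffin sections and stained with periodic acid fluorescent Schiff. Mucin area in axial-bronchus epithelium per basement-membrane length was normalized to control and Ova groups (5-7 mice/group).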

[11] = tested on: Ova S/C Balb/c mice; assay: Airway eosinophilia; assay type: in vivo, mouse
[12] = tested on: Jurkat cells; assay: IL-2 ELISA assay in PMA/PHA stimulated Jurkat cells; assay type: cell-based, human; conditions: for IL-2 secretion: PMA/PHA stimulated Jurkat cells
Outline: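 Jurkat cells were kept in RPMI 1640 with L-glutamine and 10% FBS at 37°C, 5% CO2, about 10^6 cells/ml. […] After 15 min, a PHA (25 μg/mL)/PMA (1.25 μg/ml) mixture in PBS:DMSO (80:1) was added and cells were incubated 24 h at 37°C. Supernatant IL-2 was measured by human IL-2 ELISA.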

[13] = tested on: Jurkat cells; assay: Intracellular calcium assay; assay type: cell-based, human
[14] = tested on: Jurkat cells; assay: Automated patch-clamp electrophysiology for Jurkat cells; assay type: cell-based, human; conditions: in the presence of an EC3 concentration of GABA (0.3 μM)
[15] = tested on: guinea pig tracheal rings; assay: Guinea pig airway smooth muscle organ bath; assay type: cell-based; conditions: 100 μM, rings contracted with 1 μM substance P, compared to vehicle
[16] = molecular target: α4β3γ2 GABAAR (Homo sapiens, UniProt P18507+P48169); conditions: α4β3γ2 ref 27; cited from earlier work
α4β3γ2 GABAAR, sequence (P48169 36-554): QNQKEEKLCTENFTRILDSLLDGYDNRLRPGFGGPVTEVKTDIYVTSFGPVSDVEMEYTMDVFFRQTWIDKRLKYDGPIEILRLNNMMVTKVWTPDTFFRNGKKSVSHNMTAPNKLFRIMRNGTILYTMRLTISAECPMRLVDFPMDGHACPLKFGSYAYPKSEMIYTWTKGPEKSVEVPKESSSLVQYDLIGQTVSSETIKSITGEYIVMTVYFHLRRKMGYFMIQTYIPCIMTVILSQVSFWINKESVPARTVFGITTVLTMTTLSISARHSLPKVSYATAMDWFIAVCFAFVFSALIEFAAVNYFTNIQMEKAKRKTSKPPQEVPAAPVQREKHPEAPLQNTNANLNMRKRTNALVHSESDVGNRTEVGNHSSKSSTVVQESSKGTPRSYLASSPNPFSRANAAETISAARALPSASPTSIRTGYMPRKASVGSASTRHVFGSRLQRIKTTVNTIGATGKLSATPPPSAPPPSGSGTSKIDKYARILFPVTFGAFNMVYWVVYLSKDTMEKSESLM
α4β3γ2 GABAAR, sequence (P28472 26-473 partner): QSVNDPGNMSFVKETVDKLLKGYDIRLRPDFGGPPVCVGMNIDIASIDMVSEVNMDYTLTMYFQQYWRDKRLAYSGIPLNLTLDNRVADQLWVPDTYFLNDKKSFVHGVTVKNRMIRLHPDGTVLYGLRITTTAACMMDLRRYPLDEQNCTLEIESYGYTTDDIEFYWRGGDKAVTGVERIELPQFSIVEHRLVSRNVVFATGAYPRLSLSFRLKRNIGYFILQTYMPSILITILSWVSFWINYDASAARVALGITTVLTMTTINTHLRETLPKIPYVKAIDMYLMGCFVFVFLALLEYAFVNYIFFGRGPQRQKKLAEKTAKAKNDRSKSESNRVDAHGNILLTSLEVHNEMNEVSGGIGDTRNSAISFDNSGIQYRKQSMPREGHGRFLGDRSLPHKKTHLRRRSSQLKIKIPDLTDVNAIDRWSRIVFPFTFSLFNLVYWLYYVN
α4β3γ2 GABAAR, sequence (P18507 40-475): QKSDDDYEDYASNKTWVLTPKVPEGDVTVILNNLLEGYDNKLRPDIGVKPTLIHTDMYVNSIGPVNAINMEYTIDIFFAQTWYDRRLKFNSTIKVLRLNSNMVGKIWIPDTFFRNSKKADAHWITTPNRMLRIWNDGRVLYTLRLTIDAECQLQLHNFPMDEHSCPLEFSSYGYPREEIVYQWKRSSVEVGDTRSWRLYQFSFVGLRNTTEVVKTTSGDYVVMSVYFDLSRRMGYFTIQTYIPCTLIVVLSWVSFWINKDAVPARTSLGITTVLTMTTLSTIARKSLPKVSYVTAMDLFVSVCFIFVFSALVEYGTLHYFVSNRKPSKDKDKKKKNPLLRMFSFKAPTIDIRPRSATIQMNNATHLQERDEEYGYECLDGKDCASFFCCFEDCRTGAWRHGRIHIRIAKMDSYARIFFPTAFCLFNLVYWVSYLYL

[17] = tested on: α6β3γ2 GABAAR; conditions: at concentrations higher that 1 μM ref 27; cited from earlier work

Which “motor impairment on rotarod” value ([1]; 5 mg/kg i.p.) does the source give for CN1C(=O)CN=C(c2ccccc2)c2cc(Cl)ccc21 [diazepam, reference compound] here?
Its value is “induced significant motor impairment”.

With CCOC(=O)c1ncn2c1[C@@H]1CCCN1C(=O)c1cc(OC)ccc1-2 [XHE-III-74EE] as the molecule, how does the “human liver microsomes % remaining after 1 hour” value ([2]; 1 hour incubation) read?
Its value is 99.2 ± 0.15%.

What about the “predicted half-life” value ([2]; human liver microsomes and S9 fraction) of the same molecule?
The value was “several hours”.

And the “Mouse liver microsomes % remaining after 1 hour” value ([3]; 1 hour incubation)?
The value was 86.3 ± 0.3%.

And the “predicted half-life” value ([3]; mouse liver microsomes and S9 fraction)?
The value was “several hours”.

And the “human S9 fraction % remaining after 1 hour” value [4]?
Its value is 95.6 ± 0.3%.

What about the “Mouse S9 fraction % remaining after 1 hour” value [5] of the same molecule?
The value was 98.4 ± 0.4%.

What about the “Mouse plasma (stability; row prints no unit or time)” value ([6]; Table 1 of in vitro metabolic stability) of the same molecule?
The value was 92.6 ± 0.2.

What about the “stability in blood plasma” value ([6]; at least one hour) of the same molecule?
Its value is “stable in blood plasma”.

What about the “AUC in brain as % of the AUC in blood” value [7] of the same molecule?
The value was 79%.

What about the “AUC in lung as % of the blood AUC” value [7] of the same molecule?
Its value is 60%.

What about the “Cmax in blood versus lung” value [7] of the same molecule?
Its value is “roughly two times higher in blood than in lung”.

And the Tmax in blood [7]?
Its Tmax in blood is 10 min.

What about the Tmax in lung [7] of the same molecule?
The Tmax in lung was 3 min.

And the half-life in brain [7]?
Its half-life in brain is 36.7 min.

What about the half-life in lung [7] of the same molecule?
Its half-life in lung is 17.6 min.

What about the “blood concentration, continuous release by implanted minipumps” value ([8]; implanted minipumps (Discussion)) of the same molecule?
Its value is 27.2 ng/mL.

And the “constant blood concentration at the day of AHR measurement” value ([8]; implanted minipumps, 20 mg/kg/day for 7 days)?
The value was 27.2 ± 2.7 ng/g.

What about the cmax ([8]; twice daily i.p. injection) of the same molecule?
The cmax was 216 ng/mL.

What about the “motor impairment on rotarod” value ([1]; 5 mg/kg i.p.) of the same molecule?
Its value is “did not impair motorsensory coordination”.

And the “motor impairment on rotarod” value ([1]; 40 mg/kg i.p.)?
The value was “did cause motor-impairing effects”.

What about the “methacholine-induced AHR (sRaw), words” value ([9]; 20 mg/kg i.p. twice daily for 5 days) of the same molecule?
The value was “reduced methacholine-induced AHR”.

What about the “methacholine-induced AHR (sRaw), words” value ([9]; osmotic pump, 20 mg/kg daily for 7 days) of the same molecule?
The value was “effective in reducing AHR at low concentrations of methacholine”.

And the “methacholine-induced AHR (sRaw), words” value ([9]; single i.p. 10 mg/kg, 40 minutes prior to analysis)?
The value was “did not alter AHR”.

What about the “methacholine-induced AHR (sRaw), words” value ([9]; single i.p. 20 mg/kg, 40 minutes prior to analysis) of the same molecule?
Its value is “did not alter AHR”.

What about the “airway mucous metaplasia / mucin volume density” value ([10]; 20 mg/kg i.p. injections daily for 5 days) of the same molecule?
The value was “did not significantly change airway mucous metaplasia”.

What about the “airway mucous metaplasia / mucin volume density” value ([10]; 20 mg/kg/day via osmotic pump) of the same molecule?
Its value is “no change in airway mucous metaplasia”.

And the “mucin production” value ([10]; acute, single i.p. injection for 40 minutes)?
Its value is “did not change mucin production”.

What about the “airway eosinophilia” value ([11]; 20 mg/kg twice i.p. injection daily for 5 days) of the same molecule?
Its value is “not effective in reducing airway eosinophilia”.

What about the “airway eosinophilia” value ([11]; 20 mg/kg via osmotic pump) of the same molecule?
Its value is “no change in airway eosinophilia”.

And the “airway eosinophilia” value ([11]; acute, single i.p. injection 20 mg/kg for 40 minutes)?
Its value is “not effective in reducing airway eosinophilia”.

And the “IL-2 production” value ([12]; under similar conditions, without supplemental GABA)?
The value was “did not reduce IL-2 production”.

And the “extent of inhibition of PMA/PHA-induced increases in [Ca2+]i” value ([13]; Jurkat cells, Fluo-4)?
The value was “partial inhibition”.

What about the IC50 ([13]; read-out: IC50, PMA/PHA-induced increase in [Ca2+]i, Jurkat cells, Fluo-4) of the same molecule?
The IC50 was 24.3 ± 9.8 nM.

And the GABA-induced current potentiation [14]?
The GABA-induced current potentiation was 734%.

What about the “relaxation of airway smooth muscle contractile force” value [15] of the same molecule?
The value was “induced active relaxation”.

What about the “reported GABAAR subtype selectivity” value [16] of the same molecule?
Its value is “subtype-selective”.

And the “reported activity at α6β3γ2 GABAAR” value [17]?
The value was “some activity”.

Which “airway mucous metaplasia / mucin volume density” value ([10]; single i.p. injection daily for 8 days, 4 mg/kg, p<0.01) does the source give for C[C@@H]1C[C@H]2[C@@H]3CCC4=CC(=O)C=C[C@]4(C)[C@@]3(F)[C@@H](O)C[C@]2(C)[C@@]1(O)C(=O)CO [dexamethasone, reference compound] here?
Its value is “significantly decreased mucous metaplasia”.

And the “airway eosinophilia” value ([11]; 4 mg/kg i.p. daily for 8 days)?
Its value is “significantly decreased airway eosinophilia”.

For NCCCC(=O)O [GABA, reference compound], which “IL-2 secretion” value ([12]; 1 nM) is on record?
Its value is “ineffective”.

And the “IL-2 secretion” value ([12]; 100 nM)?
Its value is “significantly reduced secretion of IL-2”.

And the “increase in [Ca2+]i” value ([13]; 150 mM)?
The value was “fully suppressed”.

What about the “concentration able to reduce the [Ca2+]i levels” value ([13]; Jurkat cells) of the same molecule?
The value was no less than 30 mM.
